Measured values: ChEMBL document CHEMBL5678801, “A benzothiophene inhibitor of mitogen-activated protein kinase-activated protein kinase 2 inhibits tumor necrosis factor alpha production and has oral anti-inflammatory efficacy in acute and chronic models of inflammation” (J Pharmacol Exp Ther, 2010)

Target: T1, Tyrosine-protein kinase receptor UFO (Homo sapiens, UniProt P30530)
T1 sequence (P30530 whole entry): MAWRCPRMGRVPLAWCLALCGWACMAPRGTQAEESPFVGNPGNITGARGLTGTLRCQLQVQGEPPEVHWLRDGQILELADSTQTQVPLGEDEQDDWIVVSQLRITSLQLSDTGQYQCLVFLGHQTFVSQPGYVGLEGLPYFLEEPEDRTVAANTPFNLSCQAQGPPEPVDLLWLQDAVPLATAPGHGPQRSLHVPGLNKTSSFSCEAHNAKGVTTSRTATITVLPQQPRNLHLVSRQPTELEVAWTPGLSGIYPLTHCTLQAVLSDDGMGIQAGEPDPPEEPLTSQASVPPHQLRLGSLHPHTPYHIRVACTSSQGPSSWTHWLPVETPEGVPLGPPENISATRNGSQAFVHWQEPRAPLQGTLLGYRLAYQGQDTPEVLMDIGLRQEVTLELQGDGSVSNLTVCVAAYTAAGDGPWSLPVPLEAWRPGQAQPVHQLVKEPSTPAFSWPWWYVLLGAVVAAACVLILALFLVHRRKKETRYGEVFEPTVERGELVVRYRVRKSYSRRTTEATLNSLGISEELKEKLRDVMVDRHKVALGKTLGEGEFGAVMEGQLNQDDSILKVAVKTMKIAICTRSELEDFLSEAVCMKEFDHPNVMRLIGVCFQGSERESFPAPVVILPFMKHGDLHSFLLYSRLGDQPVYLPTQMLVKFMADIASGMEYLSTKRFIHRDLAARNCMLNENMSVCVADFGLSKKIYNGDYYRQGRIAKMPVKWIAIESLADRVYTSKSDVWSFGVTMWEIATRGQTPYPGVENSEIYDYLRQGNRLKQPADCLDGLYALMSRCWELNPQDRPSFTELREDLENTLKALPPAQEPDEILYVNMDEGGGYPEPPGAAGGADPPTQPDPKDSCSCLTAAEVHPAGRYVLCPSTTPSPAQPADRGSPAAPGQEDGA
Assay: Inhibition of Axl (unknown origin)
Summary of the method: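 Kinase panel: 200 kinases were first screened at 1 μM inhibitor for percent inhibition. Those above 50% inhibition were then titrated for IC50. MgATP was fixed at the Km(app) determined for each enzyme.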

- IC50: 428 nM
SMILES: Cc1ccc(-c2ccc3c(ccc4sc5c(c43)NC[C@@H](C)NC5=O)n2)cn1
